Hits are enriched below; roughly 1.8% of the tested compounds scored in any of these assays.
HCV core dimer – HCV core protein dimerization inhibition | TR-FRET GST/Flag-core106 dimerization, 1536-well | inhibition, % at 5 µM | hit rate 0.33% among 300,000;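 active = inhibition above the mean of all tested compounds plus 3 SD, set per screening campaign, cut at about 45% in these data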
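System: GST/Flag-tagged HCV core106 proteins. Incubation: compound-protein-antibody incubation 4 h at 22.5 °C. Technique: HTRF with 340 nm excitation, 617/671 nm emission. Medium: KF-containing HEPES buffer, pH 7.45, DTT, CHAPS, BSA. Read-out: inhibition (%) from 671 over 617 nm ratio. Also added: Eu(K)-anti-GST 90 ng/mL plus XL665-anti-Flag 1 µg/mL.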
TDP2 inh – blocks human TDP2 phosphodiesterase activity. recombinant TDP2, T5PNP hydrolysis, p-nitrophenol absorbance 415 nm. AID 720702. hit rate 0.34% among 370,000. inhibition, % at 12.8 µM;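 active = inhibition above the mean of all tested compounds plus 3 SD, set per campaign, cut at about 25% in these data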;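 note: 0% = DMSO with enzyme and 100% = buffer with substrate but no TDP2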
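Incubation: 2 h at 37 °C; Test system: recombinant human TDP2; Quantity: enzyme 120 nM; Read-out basis: percent inhibition; Medium: 50 mM Tris-HCl pH 7.5 with Mg2+, KCl, DTT, BSA; Repeats: single replicate; Compound: 12.8 µM single point, 1% DMSO; Signal: epi absorbance; Reagent: 5 mM T5PNP chromogenic substrate; Benchmarks: no-enzyme high, DMSO-plus-enzyme low.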
LEDGF integ inh – blocks HIV-1 LEDGF/p75-dependent DNA integration; TR-FRET IN-LEDGF/p75 DNA integration, Eu/Cy5; inhibition, % at 3.7 µM; hit rate 0.64% among 370,000;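 active = inhibition above the screen-wide mean plus 3 SD, cut at about 13% in these data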;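 note: signal is the Cy5 over europium emission ratio at 671 and 618 nm; 0% = plate median of compound wells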
UHRF1 binding – human UHRF1 methylated DNA binding inhibitors; UHRF1 binding to methylated oligo, TR-FRET; inhibition, % at 4.4 µM; hit rate 0.75% among 370,000; AID 687016; in the data active = inhibition above about 21%;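 note: UHRF1 SRA domain binding a hemimethylated CpG hairpin DNA probe; 0% = median of test compound wells and 100% = reference inhibitor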
MBD2 inh – blocks human MBD2 binding to methylated DNA; TR-FRET, MBD2 binding to methylated oligonucleotide; inhibition, % at 4.4 µM; hit rate 0.31% among 370,000; AID 686964; in the data active = inhibition above about 13%
Target sequence (Q9UBB5 whole entry, looked up): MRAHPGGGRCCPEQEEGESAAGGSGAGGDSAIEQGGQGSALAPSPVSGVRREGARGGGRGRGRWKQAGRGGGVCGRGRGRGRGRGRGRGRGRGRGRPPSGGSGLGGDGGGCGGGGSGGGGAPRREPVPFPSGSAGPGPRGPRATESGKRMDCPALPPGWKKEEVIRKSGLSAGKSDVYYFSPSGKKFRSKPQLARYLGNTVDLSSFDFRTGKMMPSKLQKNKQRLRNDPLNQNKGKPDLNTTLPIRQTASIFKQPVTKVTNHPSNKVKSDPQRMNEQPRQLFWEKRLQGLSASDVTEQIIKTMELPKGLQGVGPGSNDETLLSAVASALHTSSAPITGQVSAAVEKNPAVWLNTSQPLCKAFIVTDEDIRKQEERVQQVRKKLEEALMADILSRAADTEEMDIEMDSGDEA
* marks the source's active call; other numbers are inactive results; nt = no result given.

SMILES	HCV core dimer	TDP2 inh	LEDGF integ inh	UHRF1 binding	MBD2 inh
CCOC(=O)c1c(/N=C/N(C)C)sc2c1CCC2	-12.5	-1.6	-0.8	95.3*	4.0
CC1=C(C(=O)N(C)C)CC(CC(=O)NCCc2ccccn2)C(=O)N1Cc1ccc(F)cc1 (configuration not stated)	nt	1.4	4.3	18.9	5.8
Cc1ccc(NC(=O)c2ccc(CSc3ccccn3)cc2)cc1	0.7	4.6	2.3	0.5	1.8
CS(=O)(=O)N(CC(=O)NC1CCCCCC1)Cc1ccc(Cl)cc1	3.7	1.3	-2.5	48.6*	-1.2
CC(C)OC(=O)CSc1nc2ccccc2s1	1.1	3.8	2.5	23.2*	9.9
CC(C)C[C@@H](CNCC(=O)[C@H](CC(=O)O)NC(=O)c1[nH]cnc1C(=O)N[C@H](CN)CC(C)C)NC(=O)c1nc[nH]c1C(=O)N[C@@H](C)C(=O)O	nt	13.7	-2.0	22.2*	12.3
COc1ccc2c(CC(=O)OCC(=O)N(C)c3c(N)n(Cc4ccccc4)c(=O)[nH]c3=O)coc2c1	nt	1.0	-0.9	21.6*	4.7
CC1=NN(c2ccccc2)C(=O)C1N=Nc1cccc(O)c1 (configuration not stated)	-2.5	0.4	-0.1	-1.7	-3.9
CCc1noc(C)c1C(=O)NNC(=O)c1nn(C)c(=O)c2ccccc12	nt	9.1	-5.0	29.9*	2.1
CCOC(=O)N1CCC(NC(=O)c2cccc3c2C(=O)N(c2ccc(OC)cc2)C3)CC1	59.4*	-1.5	1.8	4.2	5.3
Cc1ccc(NC(=O)C(=O)NCC2OCCc3ccccc32)cc1 (configuration not stated)	2.7	-8.0	-3.1	57.3*	4.6
O=C(CCNC(=O)c1ccc(Br)cc1)NCCCN1CCOCC1	nt	5.2	-2.4	22.6*	6.2
COC(=O)[C@]12C[C@H](CC(=O)N3CCSCC3)C(=O)N(Cc3ccc(Cl)cc3Cl)C1=C[C@H](C(C)(C)C)O[C@@H]2C	nt	-2.3	8.6	-4.3	-5.2
O=C1C(=Cc2cccn2-c2ccc(O)cc2)C(=O)c2ccccc21	60.8*	-0.5	0.8	-2.4	-3.1
O=C(NCC1CCCO1)c1cc(S(=O)(=O)N2CCOCC2)c(Cl)cc1Cl (configuration not stated)	nt	2.7	-1.3	23.1*	1.9
CC(C)CCn1nnnc1C(c1ccc(F)cc1)N1CCC(C(N)=O)CC1 (configuration not stated)	-2.4	12.5	3.3	21.7*	7.2
O=C(NC1CCCCN(Cc2cccc(C(F)(F)F)c2)C1=O)c1ccc(Cl)c(Cl)c1 (configuration not stated)	nt	3.8	-0.8	-2.8	3.8
Oc1[nH]c2ccccc2c1N=Nc1nc2ccccc2s1	-18.9	-13.8	5.4	2.3	-4.9
COc1ccc(-n2c(CN3CCOCC3)nc3ccc([N+](=O)[O-])cc3c2=O)c(OC)c1	65.0*	-8.3	1.6	2.0	-3.4
CC1CCCCC1NC(=S)Nc1ccc(SC(F)F)cc1 (configuration not stated)	9.2	6.3	0.2	37.9*	0.9
O=S(=O)(c1ccccc1C(F)(F)F)N1CCN(CC(O)COc2ccccc2F)CC1 (configuration not stated)	nt	6.7	1.3	2.9	6.3
Cc1cc(NC(=O)c2ccc(N3CCCC3)c([N+](=O)[O-])c2)no1	48.5*	4.2	-0.9	-4.5	-3.0
CCc1ccc(CCNC(=O)OC2CC3CC2[C@H]2CCCCN2[C@H]3C)cc1 (some centres not stated)	nt	10.8	1.6	0.5	2.6
O=C1N[C@@H](Cc2ccccc2)C(=O)N2[C@H]1C[C@]1([C@]34C[C@H]5C(=O)N[C@@H](Cc6ccccc6)C(=O)N5[C@H]3N(S(=O)(=O)c3ccccc3)c3ccccc34)c3ccccc3N(S(=O)(=O)c3ccccc3)[C@H]21	60.1*	-0.1	3.4	2.5	-0.3
CN(Cc1c(C(=O)N/N=C/c2ccccc2)nnn1-c1nonc1N)c1ccccc1	1.7	-2.5	3.0	-1.6	-4.7
SMILES	HCV core dimer	TDP2 inh	LEDGF integ inh	UHRF1 binding	MBD2 inh
Cc1sc2nc(COC(=O)c3ccc(O)cc3)[nH]c(=O)c2c1C	2.6	-4.6	1.1	-1.6	3.4
O=S1(=O)c2c(cccc2N2CCSCC2)Oc2ccccc2CN1Cc1cn(Cc2cccc(C(F)(F)F)c2)nn1	nt	-1.0	0.2	2.4	-5.5
c1ccc(CN2CCN(c3nc(-c4ccccc4)nc4ccccc34)CC2)cc1	9.3	-0.9	-1.2	20.9*	7.0
CCc1ccc(Nc2ncc3c(n2)CC(C)CC3=O)cc1 (configuration not stated)	4.4	-9.6	-4.5	2.5	1.0
CCN(C[C@H]1N[C@@](Cc2ccccc2)(C(=O)OC)[C@H]2C(=O)N(C)C(=O)[C@@H]12)S(=O)(=O)c1ccc(OC(F)(F)F)cc1	nt	6.3	1.5	20.8*	2.5
COc1ccccc1Cn1c(SCC(N)=O)nc2c(oc3ccccc32)c1=O	nt	-4.8	-0.8	61.4*	0.9
O=S(=O)(c1ccc(Cl)nc1)N1CCCc2ccccc21	-4.0	5.5	-1.1	0.3	5.5
CC(=O)CCS(=O)(=O)c1ccc(NC(C)=O)cc1	-1.1	-12.1	-1.8	3.1	-1.2
CCOc1ccccc1C(=O)Nc1ccc(C(=O)NCC2COc3ccccc3O2)cc1 (configuration not stated)	nt	7.9	4.0	0.4	-0.7
CCOC(=O)CC[C@@H]1CC[C@]2(CCCN(C(=O)C3CCCC3)C2)O1	nt	4.0	-4.0	0.6	1.1
Oc1c(N=Nc2nn[nH]n2)ccc2ccccc12	nt	26.3*	14.4*	1.1	-11.7
CCOC(=O)c1cc(-c2ccccc2)nn1CCC#N	-3.3	-2.1	-1.0	43.6*	1.5
O=C(Cn1nnc(-c2ccncc2)n1)Nc1ccc(Oc2ccccc2)cc1	nt	3.4	-0.3	0.6	3.7
O=C(COC(=O)c1ccccc1O)NC1CCCc2ccccc21 (configuration not stated)	nt	1.1	0.3	0.2	0.5
COc1ccc(/C=C2\CC3(OC(=O)C4CCCC4)CCCN2C3)cc1 (configuration not stated)	nt	7.3	2.8	1.8	0.7
CC(=O)Nc1c2c(nn1-c1ccccc1)CSC2	5.7	10.1	-0.6	-1.1	1.1
COc1ccc(CCn2c(=N)c(C(=O)NCc3ccco3)cc3c(=O)n4ccccc4nc32)cc1OC	nt	-6.6	1.0	-6.2	-5.0
CCCCCCn1cc(CN2CC=CS2(=O)=O)nn1	nt	-2.0	-2.4	7.5	5.9
C=CCN1[C@@H](C)[C@H](c2ccccc2)Oc2cccc(NCCc3ccccc3)c2S1(=O)=O	nt	0.4	6.6	9.4	8.0
CCSc1nnc(NC(=O)CSc2sc3c(O)cc(=O)[nH]c3c2C#N)s1	9.5	-0.8	-0.8	31.5*	10.8
Cc1ccc(C2=N/C(=C\c3coc4ccccc4c3=O)C(=O)O2)cc1	nt	3.1	40.0*	3.6	-2.2
OCCCCNCc1cc(Br)ccc1OCc1ccccc1	4.7	1.4	0.5	29.3*	10.5
CCOc1ccccc1-n1nnnc1SCC(=O)NC(=O)NCc1ccco1	57.0*	-8.6	4.8	3.1	-2.4
